Source: ChEMBL document CHEMBL1126019, “Synthesis, stability, and biological evaluation of water-soluble prodrugs of a new echinocandin lipopeptide. Discovery of a potential clinical agent for the treatment of systemic candidiasis and Pneumocystis carinii pneumonia (PCP)” (J Med Chem, 1992)
Numbered stars: 1 amine (or outer) side, 2 acyl side, 3 side chain; on linkers, the order of the positions; unused ones are H or OH. Bridge positions count the residues as written; N and C are the ends. Square brackets hold non-standard residues; d marks the D form. Peptide text beside a SMILES is read from it. * marks the point of attachment. Orn(4R-OH,5R-OH) = O=C([C@H](C[C@@H](O)[C@@H](O)N[*:3])N[*:1])[*:2]; hTyr(3S-OH,4S-OH) = N[C@H](C(=O)O)[C@H](O)[C@@H](O)c1ccc(O)cc1; Pro(3S-OH,4S-Me) = C[C@H]1CN[C@H](C(=O)O)[C@H]1O; Benzoyl(4-octyloxy) = CCCCCCCCOc1ccc(C(=O)*)cc1; Hyp = O=C(O)[C@@H]1C[C@@H](O)CN1

Key:
Fungi [1] = assay: (§1) Minimum fungicidal concentration against Candida albicans MY 1028; format: functional, organism-based
In short: (§2)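 Clinical isolates in yeast nitrogen base with 1% dextrose, inoculated with about 5×10^3 CFU per well. Drug was tested by 2-fold serial dilution from 128 to 0.06 µg/mL, with growth for 24 h at 35 °C. 1.5-µL aliquots were then spotted onto Sabouraud dextrose agar and incubated at 35 °C for 24 h. MFC was the lowest concentration giving fewer than five colonies per spot. Duplicate determinations.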

Fungi [2] = assay: (§3) Minimum fungicidal concentration against Candida tropicalis MY 1012; format: functional, organism-based; in short: as §2
Homo sapiens = species: Homo sapiens; assay: Hemolytic potential was determined as the minimum lytic concentration against human red blood cells; format: functional, cell-based
In short: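 Compounds were serially diluted in water containing 10% DMSO and added to whole human blood, then incubated 2 h at 37 °C. Red cell lysis was scored visually, and the lowest lytic concentration was recorded.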

Fungi [3] = assay: Minimum fungicidal concentration against Candida pseudotropicalis MY 1100; format: functional, organism-based
In short: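 Clinical isolates were inoculated at about 5×10^3 CFU into yeast nitrogen base with 1% dextrose, with drug in 2-fold dilutions from 128 to 0.06 µg/mL, and grown 24 h at 35 °C. Then 1.5 µL aliquots were spotted on Sabouraud dextrose agar and held 24 h at 35 °C. MFC is the lowest concentration giving fewer than five colonies per spot, from duplicate determinations.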

[4] = Inhibitory activity against glucan synthesis; format: functional
Fungi [5] = assay: (§4) Minimum fungicidal concentration against Candida albicans MY 1055; format: functional, organism-based; in short: as §2
Fungi [6] = assay: (§5) Minimum fungicidal concentration against Candida parapsilosis MY 1010; format: functional, organism-based; in short: as §2
Mus musculus = species: Mus musculus; assay: Minimum effect dose required to reduce the number of colony forming units in per gram kidney of mice after being challenged, by tail vein injection, with 5 X l0e4 cells of Candida albicans (MY 1055); format: functional
In short: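 DBA/2 mice (5 per dose level) were infected intravenously and dosed ip with vehicle sham or 1.5, 3.0 or 6.0 mg/kg twice daily for 4 days. On day 7 post-infection, kidneys were cultured on SDA (35 °C, 24 h) and CFU/g counted. MED99 is the dose giving ≥99% CFU/g reduction versus vehicle sham.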

Rattus norvegicus = species: Rattus norvegicus; assay: Minimum effect dose required to reduce the number of alveolor cyst load in rat Pneumocystis carinii pneumonia assay; format: functional
In short: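 Immunosuppressed Sprague-Dawley rats with confirmed infection (5 per dose level) were dosed subcutaneously, 0.15 and 0.60 mg/kg twice daily for 4 days. On day 5, lungs were homogenized and cysts counted microscopically in a known amount of homogenate. MED90 is the dose giving ≥90% cyst reduction versus vehicle sham controls.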

Candida albicans [7] = assay: as §1; format: functional, organism-based; in short: as §2
Candida tropicalis = assay: as §3; format: functional, organism-based; in short: as §2
Candida albicans [8] = assay: as §4; format: functional, organism-based; in short: as §2
Candida parapsilosis = assay: as §5; format: functional, organism-based; in short: as §2

`CCC(C)CC(C)CCCCCCCCC(=O)N[C@H]1C[C@@H](O)[C@@H](O)NC(=O)[C@@H]2[C@@H](O)CCN2C(=O)[C@H]([C@@H](O)CC(N)=O)NC(=O)[C@H]([C@H](O)[C@@H](O)c2ccc(OC(=O)OCCN(C)C)cc2)NC(=O)[C@@H]2C[C@@H](O)CN2C(=O)[C@H]([C@H](C)O)NC1=O` (stereo not given in full) showed a Concentration (Fungi [1]) of 0.125 µg/mL, a Concentration (Fungi [2]) of 0.125 µg/mL and a Concentration (Homo sapiens) of 50 µg/mL. It also gave a Concentration (Fungi [3]) of 1 µg/mL, an IC50 [4] of 100 nM and a Concentration (Fungi [5]) of 0.25 µg/mL. For the same compound, the Concentration (Fungi [6]) was 2 µg/mL.
For `CCC(C)CC(C)CCCCCCCCC(=O)N[C@H]1C[C@@H](O)[C@@H](O)NC(=O)[C@@H]2[C@@H](O)CCN2C(=O)[C@H]([C@@H](O)CC(N)=O)NC(=O)[C@H]([C@H](O)[C@@H](O)c2ccc(OC(=O)NCCC(=O)O)cc2)NC(=O)[C@@H]2C[C@@H](O)CN2C(=O)[C@H]([C@@H](C)O)NC1=O` (stereo not given in full), the MED99 (Mus musculus) was > 6 mg/kg and the MED90 (Rattus norvegicus) was > 0.6 mg/kg.
`CCC(C)CC(C)CCCCCCCCC(=O)N[C@H]1C[C@@H](O)[C@@H](O)NC(=O)[C@@H]2[C@@H](O)CCN2C(=O)[C@H]([C@@H](O)CC(N)=O)NC(=O)[C@H]([C@H](O)[C@@H](O)c2ccc(O)cc2)NC(=O)[C@@H]2C[C@@H](O)CN2C(=O)[C@H]([C@@H](C)O)NC1=O` (stereo not given in full) showed an MED99 (Mus musculus) of 3 mg/kg and an MED90 (Rattus norvegicus) of 0.15 mg/kg.
With `CCC(C)CC(C)CCCCCCCCC(=O)N[C@H]1C[C@@H](O)[C@@H](O)NC(=O)[C@@H]2[C@@H](O)CCN2C(=O)[C@H]([C@@H](O)CC(N)=O)NC(=O)[C@H]([C@H](O)[C@@H](O)c2ccc(OC(=O)CN)cc2)NC(=O)[C@@H]2C[C@@H](O)CN2C(=O)[C@H]([C@H](C)O)NC1=O` (stereo not given in full) the Concentration (Fungi [1]) was 1 µg/mL, the Concentration (Fungi [2]) was < 0.06 µg/mL and the Concentration (Homo sapiens) was 100 µg/mL. For the same compound, the Concentration (Fungi [3]) was 2 µg/mL, the IC50 [4] was 50 nM and the Concentration (Fungi [5]) was 0.5 µg/mL.
With `CCC(C)CC(C)CCCCCCCCC(=O)N[C@H]1C[C@@H](O)[C@@H](O)NC(=O)[C@@H]2[C@@H](O)CCN2C(=O)[C@H]([C@@H](O)CC(N)=O)NC(=O)[C@H]([C@H](O)[C@@H](O)c2ccc(OC(=O)NCC(=O)O)cc2)NC(=O)[C@@H]2C[C@@H](O)CN2C(=O)[C@H]([C@@H](C)O)NC1=O` (stereo not given in full) the MED99 (Mus musculus) was > 6 mg/kg and the MED90 (Rattus norvegicus) was > 0.3 mg/kg.
In the case of `CCC(C)CC(C)CCCCCCCCC(=O)N[C@H]1C[C@@H](O)[C@@H](O)NC(=O)[C@@H]2[C@@H](O)CCN2C(=O)[C@H]([C@@H](O)CC(N)=O)NC(=O)[C@H]([C@H](O)[C@@H](O)c2ccc(O)cc2)NC(=O)[C@@H]2C[C@@H](O)CN2C(=O)[C@H]([C@H](C)O)NC1=O` (stereo not given in full), the Concentration (Fungi [1]) is reported as 0.125 µg/mL, the Concentration (Fungi [2]) is reported as 0.06 µg/mL and the Concentration (Homo sapiens) is reported as > 400 µg/mL. For the same compound, the Concentration (Fungi [3]) was 2 µg/mL, the IC50 [4] was 70 nM and the Concentration (Fungi [5]) was 0.25 µg/mL. It also gave a Concentration (Fungi [6]) of 4 µg/mL.
In the case of `CCC(C)CC(C)CCCCCCCCC(=O)N[C@H]1C[C@@H](O)[C@@H](O)NC(=O)[C@@H]2[C@@H](O)CCN2C(=O)[C@H]([C@@H](O)CC(N)=O)NC(=O)[C@H]([C@H](O)[C@@H](O)c2ccc(OC(=O)CN)cc2)NC(=O)[C@@H]2C[C@@H](O)CN2C(=O)[C@H]([C@@H](C)O)NC1=O.Cl` (stereo not given in full), the MED99 (Mus musculus) is reported as 3 mg/kg and the MED90 (Rattus norvegicus) is reported as 0.6 mg/kg.
For `CCCCCCCCOc1ccc(C(=O)N[C@H]2C[C@@H](O)[C@@H](O)NC(=O)[C@@H]3[C@@H](O)[C@@H](C)CN3C(=O)[C@H]([C@@H](C)O)NC(=O)[C@H]([C@H](O)[C@@H](O)c3ccc(O)cc3)NC(=O)[C@@H]3C[C@@H](O)CN3C(=O)[C@H]([C@@H](C)O)NC2=O)cc1` [CILOFUNGIN] ({Benzoyl(4-octyloxy)}-[Orn(4R-OH,5R-OH)]T[Hyp][hTyr(3S-OH,4S-OH)]T[Pro(3S-OH,4S-Me)]; lactam 1-C), the Concentration (Candida albicans [7]) was 0.5 µg/mL, the MED99 (Mus musculus) was 3 mg/kg and the Concentration (Candida tropicalis) was 0.25 µg/mL. For the same compound, the Concentration (Homo sapiens) was > 400 µg/mL, the MED90 (Rattus norvegicus) was > 2.5 mg/kg and the IC50 [4] was 1000 nM. It also gave a Concentration (Candida albicans [8]) of 0.5 µg/mL and a Concentration (Candida parapsilosis) of 16 µg/mL.
`CCC(C)CC(C)CCCCCCCCC(=O)N[C@H]1C[C@@H](O)[C@@H](O)NC(=O)[C@@H]2[C@@H](O)CCN2C(=O)[C@H]([C@@H](O)CC(N)=O)NC(=O)[C@H]([C@H](O)[C@@H](O)c2ccc(OC(=O)CCN)cc2)NC(=O)[C@@H]2C[C@@H](O)CN2C(=O)[C@H]([C@@H](C)O)NC1=O.Cl` (stereo not given in full) gave an MED99 (Mus musculus) of 6 mg/kg and an MED90 (Rattus norvegicus) of 0.15 mg/kg.
For `CCC(C)CC(C)CCCCCCCCC(=O)N[C@H]1C[C@@H](O)[C@@H](O)NC(=O)[C@@H]2[C@@H](O)CCN2C(=O)[C@H]([C@@H](O)CC(N)=O)NC(=O)[C@H]([C@H](O)[C@@H](O)c2ccc(OC(=O)N(C)CC(=O)O)cc2)NC(=O)[C@@H]2C[C@@H](O)CN2C(=O)[C@H]([C@@H](C)O)NC1=O` (stereo not given in full), the MED99 (Mus musculus) was > 6 mg/kg and the MED90 (Rattus norvegicus) was > 0.6 mg/kg.
